Laboratory results published in ChEMBL document CHEMBL5724801, “EUbOPEN Chemogenomics Library - Multiplex” (2024).
Values joined by “and” are separate entries in the source; they are usually repeats but may differ in a detail not shown here. Equal entries are not always repeated.

Legend:
Fibroblast = assay: Multiplex assay against human fibroblast; type: toxicity, cell-based
Summary of the method: (§1)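 Hoechst33342, BioTracker Green Microtubule Cytoskeleton Dye, MitoTracker Red and Annexin V Alexa Fluor 680 were added to live cells at seeding, and imaging on a CQ1 microscope at 37°C and 5% CO2 followed compound addition. Gating by CellPathfinder machine learning separated cells into Hoechst high-intensity objects or normal cells, then normal cells into healthy, pyknosed or fragmented nuclei, then pyknosed cells into mitotic or apoptotic. Per cents of healthy-nucleus cells are reported for the tubulin, mitochondrial-mass and membrane-permeability phenotypes.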

HEK-293T = assay: Multiplex assay against HEK293T; type: toxicity, cell-based; settings: human; summary of the method: as §1
[1] = 12 h, 1 µM, compound concentration 1 uM
[2] = 12 h, 10 µM, compound concentration 10 uM
[3] = 24 h, 1 µM, compound concentration 1 uM
[4] = 24 h, 10 µM, compound concentration 10 uM
[5] = 48 h, 1 µM, compound concentration 1 uM
[6] = 48 h, 10 µM, compound concentration 10 uM

Compound: Cc1cc(-c2ccc3c(c2)CC[C@H]3N2CC3(CCN(C(=O)Cc4cn5cc(C)sc5n4)CC3)C2)ncn1 [PF-5190457]
- Population Apoptotic (%) (Fibroblast; [1]): 29% and 30%
- Population Fragmented Nuclei (%) (Fibroblast; [1]): 16% and 18%
- Population Healthy Nuclei (%) (Fibroblast; [1]): 71% and 46%
- Population Hoechst High Intensity Objects (%) (Fibroblast; [1]): 4%
- Population Membrane Permeable-Phenotype (%) (Fibroblast; [1]): 1% and 9%
- Population Mitochondria Different-Phenotype (%) (Fibroblast; [1]): 5% and 0%
- Population Mitotic Cells (%) (Fibroblast; [1]): 70%
- Population Normal (%) (Fibroblast; [1]): 96% and 95%
- Population Tubulin-Different-Phenotype (%) (Fibroblast; [1]): 24% and 48%
- Total Cell Count (Fibroblast; [1]): 150 and 121
- Population Apoptotic (%) (Fibroblast; [2]): 36% and 45%
- Population Fragmented Nuclei (%) (Fibroblast; [2]): 17% and 20%
- Population Healthy Nuclei (%) (Fibroblast; [2]): 63% and 55%
- Population Hoechst High Intensity Objects (%) (Fibroblast; [2]): 4% and 1%
- Population Membrane Permeable-Phenotype (%) (Fibroblast; [2]): 1% and 6%
- Population Mitochondria Different-Phenotype (%) (Fibroblast; [2]): 5% and 4%
- Population Mitotic Cells (%) (Fibroblast; [2]): 63% and 54%
- Population Normal (%) (Fibroblast; [2]): 95% and 98%
- Population Pyknosed Nuclei (%) (Fibroblast; [2]): 18% and 24%
- Population Tubulin-Different-Phenotype (%) (Fibroblast; [2]): 38% and 56%
- Total Cell Count (Fibroblast; [2]): 186 and 138
- Population Fragmented Nuclei (%) (Fibroblast; [3]): 19% and 23%
- Population Healthy Nuclei (%) (Fibroblast; [3]): 72% and 43%
- Population Hoechst High Intensity Objects (%) (Fibroblast; [3]): 2% and 3%
- Population Membrane Permeable-Phenotype (%) (Fibroblast; [3]): 1% and 5%
- Population Mitochondria Different-Phenotype (%) (Fibroblast; [3]): 4% and 5%
- Population Mitotic Cells (%) (Fibroblast; [3]): 45% and 84%
- Population Normal (%) (Fibroblast; [3]): 97% and 96%
- Population Tubulin-Different-Phenotype (%) (Fibroblast; [3]): 26% and 54%
- Total Cell Count (Fibroblast; [3]): 141 and 126
- Population Apoptotic (%) (Fibroblast; [4]): 44% and 53%
- Population Fragmented Nuclei (%) (Fibroblast; [4]): 19% and 25%
- Population Healthy Nuclei (%) (Fibroblast; [4]): 64% and 49%
- Population Hoechst High Intensity Objects (%) (Fibroblast; [4]): 3% and 5%
- Population Membrane Permeable-Phenotype (%) (Fibroblast; [4]): 0% and 1%
- Population Mitochondria Different-Phenotype (%) (Fibroblast; [4]): 6% and 7%
- Population Mitotic Cells (%) (Fibroblast; [4]): 55% and 46%
- Population Normal (%) (Fibroblast; [4]): 96% and 94%
- Population Pyknosed Nuclei (%) (Fibroblast; [4]): 16% and 25%
- Population Tubulin-Different-Phenotype (%) (Fibroblast; [4]): 37% and 60%
- Total Cell Count (Fibroblast; [4]): 180 and 134
- Population Apoptotic (%) (Fibroblast; [5]): 78% and 34%
- Population Fragmented Nuclei (%) (Fibroblast; [5]): 30% and 32%
- Population Healthy Nuclei (%) (Fibroblast; [5]): 59% and 47%
- Population Hoechst High Intensity Objects (%) (Fibroblast; [5]): 6% and 2%
- Population Mitochondria Different-Phenotype (%) (Fibroblast; [5]): 2% and 6%
- Population Normal (%) (Fibroblast; [5]): 93% and 97%
- Population Pyknosed Nuclei (%) (Fibroblast; [5]): 9% and 20%
- Population Tubulin-Different-Phenotype (%) (Fibroblast; [5]): 23% and 68%
- Total Cell Count (Fibroblast; [5]): 157 and 132
- Population Apoptotic (%) (Fibroblast; [6]): 63% and 62%
- Population Fragmented Nuclei (%) (Fibroblast; [6]): 22% and 30%
- Population Healthy Nuclei (%) (Fibroblast; [6]): 66% and 51%
- Population Hoechst High Intensity Objects (%) (Fibroblast; [6]): 6% and 1%
- Population Membrane Permeable-Phenotype (%) (Fibroblast; [6]): 0% and 5%
- Population Mitochondria Different-Phenotype (%) (Fibroblast; [6]): 12% and 14%
- Population Mitotic Cells (%) (Fibroblast; [6]): 36% and 37%
- Population Normal (%) (Fibroblast; [6]): 93% and 98%
- Population Pyknosed Nuclei (%) (Fibroblast; [6]): 10% and 18%
- Population Tubulin-Different-Phenotype (%) (Fibroblast; [6]): 37% and 64%
- Total Cell Count (Fibroblast; [6]): 192 and 135
- Population Apoptotic (%) (HEK-293T; [1]): 36% and 47%
- Population Fragmented Nuclei (%) (HEK-293T; [1]): 5% and 8%
- Population Healthy Nuclei (%) (HEK-293T; [1]): 83% and 72%
- Population Hoechst High Intensity Objects (%) (HEK-293T; [1]): 5% and 10%
- Population Membrane Permeable-Phenotype (%) (HEK-293T; [1]): 0%
- Population Mitochondria Different-Phenotype (%) (HEK-293T; [1]): 40% and 53%
- Population Mitotic Cells (%) (HEK-293T; [1]): 63% and 52%
- Population Normal (%) (HEK-293T; [1]): 94% and 89%
- Population Pyknosed Nuclei (%) (HEK-293T; [1]): 11% and 19%
- Population Tubulin-Different-Phenotype (%) (HEK-293T; [1]): 25% and 22%
- Total Cell Count (HEK-293T; [1]): 418 and 258
- Population Apoptotic (%) (HEK-293T; [2]): 40% and 54%
- Population Fragmented Nuclei (%) (HEK-293T; [2]): 9% and 3%
- Population Healthy Nuclei (%) (HEK-293T; [2]): 75% and 80%
- Population Hoechst High Intensity Objects (%) (HEK-293T; [2]): 11% and 8%
- Population Membrane Permeable-Phenotype (%) (HEK-293T; [2]): 0%
- Population Mitochondria Different-Phenotype (%) (HEK-293T; [2]): 53% and 70%
- Population Mitotic Cells (%) (HEK-293T; [2]): 60% and 45%
- Population Normal (%) (HEK-293T; [2]): 88% and 91%
- Population Pyknosed Nuclei (%) (HEK-293T; [2]): 14% and 16%
- Population Tubulin-Different-Phenotype (%) (HEK-293T; [2]): 37% and 40%
- Total Cell Count (HEK-293T; [2]): 455 and 322
- Population Apoptotic (%) (HEK-293T; [3]): 21% and 45%
- Population Fragmented Nuclei (%) (HEK-293T; [3]): 8% and 11%
- Population Healthy Nuclei (%) (HEK-293T; [3]): 77% and 78%
- Population Hoechst High Intensity Objects (%) (HEK-293T; [3]): 2% and 7%
- Population Membrane Permeable-Phenotype (%) (HEK-293T; [3]): 0% and 1%
- Population Mitochondria Different-Phenotype (%) (HEK-293T; [3]): 24% and 35%
- Population Mitotic Cells (%) (HEK-293T; [3]): 78% and 54%
- Population Normal (%) (HEK-293T; [3]): 97% and 92%
- Population Pyknosed Nuclei (%) (HEK-293T; [3]): 13% and 9%
- Population Tubulin-Different-Phenotype (%) (HEK-293T; [3]): 16% and 11%
- Total Cell Count (HEK-293T; [3]): 549 and 352
- Population Apoptotic (%) (HEK-293T; [4]): 25% and 36%
- Population Fragmented Nuclei (%) (HEK-293T; [4]): 10% and 5%
